Measured values reported in ChEMBL document CHEMBL1134494, “2-Amino-6-arylsulfonylbenzonitriles as non-nucleoside reverse transcriptase inhibitors of HIV-1” (J Med Chem, 2001).

System: HeLa
Test: Antiviral activity against K103N/L100I mutant virus in the HeLa MAGI assay.
Format: functional, cell-based, Homo sapiens
Conditions: not given
Procedure, shortened: (§1)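 Isogenic recombinant HIV-1 strains carrying the listed RT mutations were tested against the test compounds in HeLa MAGI indicator cells. Beta-galactosidase was quantified by activation of a chemiluminescent substrate 3 days after infection. IC50 was the concentration inhibiting 50% of the HIV-1-induced beta-galactosidase signal relative to untreated controls. It was determined for each recombinant virus.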

| Structure (SMILES) | IC50 [nM] |
| --- | --- |
| N#Cc1c(N)cccc1S(=O)(=O)c1cc(Cl)cc(Cl)c1 | 5500 |
| N#Cc1c(N)cccc1S(=O)(=O)c1cccc2ccccc12 | 1700 |
| Cc1cc(Cl)cc(S(=O)(=O)c2cccc(N)c2C#N)c1 | 20000 |
| COc1cc(C)cc(S(=O)(=O)c2cccc(N)c2C#N)c1 | 19000 |
| Cc1cc(C)cc(S(=O)(=O)c2cccc(N)c2C#N)c1 | 3000 |

System: HeLa
Test: Antiviral activity against K103N/V108I mutant virus in the HeLa MAGI assay.
Format: functional, cell-based, Homo sapiens
Conditions: not given
Procedure, shortened: as §1

| Structure (SMILES) | IC50 [nM] |
| --- | --- |
| N#Cc1c(N)cccc1S(=O)(=O)c1cc(Cl)cc(Cl)c1 | 4000 |
| N#Cc1c(N)cccc1S(=O)(=O)c1cccc2ccccc12 | 3500 |
| Cc1cc(Cl)cc(S(=O)(=O)c2cccc(N)c2C#N)c1 | 33000 |
| COc1cc(C)cc(S(=O)(=O)c2cccc(N)c2C#N)c1 | 16000 |
| Cc1cc(C)cc(S(=O)(=O)c2cccc(N)c2C#N)c1 | 4800 |

System: HeLa
Test: Antiviral activity against E138K mutant virus in the HeLa MAGI assay.
Format: functional, cell-based, Homo sapiens
Conditions: not given
Procedure, shortened: as §1

| Structure (SMILES) | IC50 [nM] |
| --- | --- |
| N#Cc1c(N)cccc1S(=O)(=O)c1cc(Cl)cc(Cl)c1 | 85 |
| N#Cc1c(N)cccc1S(=O)(=O)c1cccc2ccccc12 | 68 |
| Cc1cc(Cl)cc(S(=O)(=O)c2cccc(N)c2C#N)c1 | 15 |
| COc1cc(C)cc(S(=O)(=O)c2cccc(N)c2C#N)c1 | 29 |
| Cc1cc(C)cc(S(=O)(=O)c2cccc(N)c2C#N)c1 | 17 |

System: Human immunodeficiency virus 1
Test: Antiviral activity against HIV-1 infected human MT-4 cells.
Format: functional, organism-based
Conditions: Human immunodeficiency virus 1, MT4
Procedure, shortened: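 HTLV-1-transformed MT4 cells were infected with HIV-1 strain 3B at 100× the amount giving a 50% drop in cell growth. They were cultured 5 days with a range of compound concentrations. IC50 is the concentration restoring 50% of infected-cell growth (cytopathic effect) relative to uninfected MT4 controls.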

| Structure (SMILES) | IC50 [nM] |
| --- | --- |
| N#Cc1c(N)cccc1S(=O)(=O)c1cc(Cl)cc(Cl)c1 | 70 |
| N#Cc1c(N)cccc1S(=O)(=O)c1cccc2ccccc12 | 3320 |
| Cc1cc(Cl)cc(S(=O)(=O)c2cccc(N)c2C#N)c1 | 30 |
| COc1cc(C)cc(S(=O)(=O)c2cccc(N)c2C#N)c1 | 50 |
| Cc1cc(C)cc(S(=O)(=O)c2cccc(N)c2C#N)c1 | 10 |

System: MT4
Test: Cell culture cytotoxicity against MT-4 cells.
Format: functional, cell-based
Conditions: Homo sapiens
Procedure, shortened: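 MT4 cells were exposed to compound in parallel with the 5-day HIV-1 strain 3B cytopathic-effect assay. Compound-induced cytotoxicity is reported as the cell culture cytotoxicity IC50 (CCIC50).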

| Structure (SMILES) | IC50 [nM] |
| --- | --- |
| N#Cc1c(N)cccc1S(=O)(=O)c1cc(Cl)cc(Cl)c1 | > 200000 |
| N#Cc1c(N)cccc1S(=O)(=O)c1cccc2ccccc12 | > 200000 |
| Cc1cc(Cl)cc(S(=O)(=O)c2cccc(N)c2C#N)c1 | > 200000 |
| COc1cc(C)cc(S(=O)(=O)c2cccc(N)c2C#N)c1 | 94000 |
| Cc1cc(C)cc(S(=O)(=O)c2cccc(N)c2C#N)c1 | > 200000 |

System: HeLa
Test: Antiviral activity against V108I/Y181C mutant virus in the HeLa MAGI assay.
Format: functional, cell-based, Homo sapiens
Conditions: not given
Procedure, shortened: as §1

| Structure (SMILES) | IC50 [nM] |
| --- | --- |
| N#Cc1c(N)cccc1S(=O)(=O)c1cc(Cl)cc(Cl)c1 | 58000 |
| N#Cc1c(N)cccc1S(=O)(=O)c1cccc2ccccc12 | 66000 |
| Cc1cc(Cl)cc(S(=O)(=O)c2cccc(N)c2C#N)c1 | 13000 |
| COc1cc(C)cc(S(=O)(=O)c2cccc(N)c2C#N)c1 | 14000 |
| Cc1cc(C)cc(S(=O)(=O)c2cccc(N)c2C#N)c1 | 13000 |

Molecular target: Human immunodeficiency virus type 1 reverse transcriptase (Human immunodeficiency virus 1, UniProt Q72547)
Test: Inhibitory activity against HIV-1 reverse transcriptase
Conditions: not given
Procedure, shortened: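 Recombinant HIV RT at 1 nM was combined with 40 nM Eu-chelate-labeled biotinylated DNA primer/RNA template and 100 nM Cy5-dUTP. Reactions were started with enzyme.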

| Structure (SMILES) | IC50 [nM] |
| --- | --- |
| N#Cc1c(N)cccc1S(=O)(=O)c1cc(Cl)cc(Cl)c1 | 30 |
| N#Cc1c(N)cccc1S(=O)(=O)c1cccc2ccccc12 | 1000 |
| Cc1cc(Cl)cc(S(=O)(=O)c2cccc(N)c2C#N)c1 | 5 |
| COc1cc(C)cc(S(=O)(=O)c2cccc(N)c2C#N)c1 | 10 |

System: HeLa
Test: Antiviral activity against V108I mutant virus in the HeLa MAGI assay.
Format: functional, cell-based, Homo sapiens
Conditions: not given
Procedure, shortened: as §1

| Structure (SMILES) | IC50 [nM] |
| --- | --- |
| N#Cc1c(N)cccc1S(=O)(=O)c1cc(Cl)cc(Cl)c1 | 47 |
| N#Cc1c(N)cccc1S(=O)(=O)c1cccc2ccccc12 | 30 |
| Cc1cc(Cl)cc(S(=O)(=O)c2cccc(N)c2C#N)c1 | 17 |
| COc1cc(C)cc(S(=O)(=O)c2cccc(N)c2C#N)c1 | 29 |
| Cc1cc(C)cc(S(=O)(=O)c2cccc(N)c2C#N)c1 | 17 |

System: HeLa
Test: Antiviral activity against K103N/P225H mutant virus in the HeLa MAGI assay.
Format: functional, cell-based, Homo sapiens
Conditions: not given
Procedure, shortened: as §1

| Structure (SMILES) | IC50 [nM] |
| --- | --- |
| N#Cc1c(N)cccc1S(=O)(=O)c1cc(Cl)cc(Cl)c1 | 3800 |
| N#Cc1c(N)cccc1S(=O)(=O)c1cccc2ccccc12 | 2800 |
| Cc1cc(Cl)cc(S(=O)(=O)c2cccc(N)c2C#N)c1 | 19000 |
| COc1cc(C)cc(S(=O)(=O)c2cccc(N)c2C#N)c1 | 7800 |
| Cc1cc(C)cc(S(=O)(=O)c2cccc(N)c2C#N)c1 | 3300 |

System: HeLa
Test: Antiviral activity against V106A mutant virus in the HeLa MAGI assay.
Format: functional, cell-based, Homo sapiens
Conditions: not given
Procedure, shortened: as §1

| Structure (SMILES) | IC50 [nM] |
| --- | --- |
| N#Cc1c(N)cccc1S(=O)(=O)c1cc(Cl)cc(Cl)c1 | 6.2 |
| N#Cc1c(N)cccc1S(=O)(=O)c1cccc2ccccc12 | 5.4 |
| Cc1cc(Cl)cc(S(=O)(=O)c2cccc(N)c2C#N)c1 | 2.8 |
| COc1cc(C)cc(S(=O)(=O)c2cccc(N)c2C#N)c1 | 2.9 |
| Cc1cc(C)cc(S(=O)(=O)c2cccc(N)c2C#N)c1 | 2.4 |

System: HeLa
Test: Antiviral activity against K103N/Y181C mutant virus in the HeLa MAGI assay.
Format: functional, cell-based, Homo sapiens
Conditions: not given
Procedure, shortened: as §1

| Structure (SMILES) | IC50 [nM] |
| --- | --- |
| N#Cc1c(N)cccc1S(=O)(=O)c1cc(Cl)cc(Cl)c1 | > 50000 |
| N#Cc1c(N)cccc1S(=O)(=O)c1cccc2ccccc12 | > 50000 |
| Cc1cc(Cl)cc(S(=O)(=O)c2cccc(N)c2C#N)c1 | > 50000 |
| COc1cc(C)cc(S(=O)(=O)c2cccc(N)c2C#N)c1 | > 50000 |
| Cc1cc(C)cc(S(=O)(=O)c2cccc(N)c2C#N)c1 | > 50000 |

System: HeLa
Test: Antiviral activity against V106A/Y181C mutant virus in the HeLa MAGI assay.
Format: functional, cell-based, Homo sapiens
Conditions: not given
Procedure, shortened: as §1

| Structure (SMILES) | IC50 [nM] |
| --- | --- |
| N#Cc1c(N)cccc1S(=O)(=O)c1cc(Cl)cc(Cl)c1 | 1800 |
| N#Cc1c(N)cccc1S(=O)(=O)c1cccc2ccccc12 | 230 |
| Cc1cc(Cl)cc(S(=O)(=O)c2cccc(N)c2C#N)c1 | 210 |
| COc1cc(C)cc(S(=O)(=O)c2cccc(N)c2C#N)c1 | 420 |
| Cc1cc(C)cc(S(=O)(=O)c2cccc(N)c2C#N)c1 | 490 |

System: HeLa
Test: Antiviral activity against K103N mutant virus in the HeLa MAGI assay.
Format: functional, cell-based, Homo sapiens
Conditions: not given
Procedure, shortened: as §1

| Structure (SMILES) | IC50 [nM] |
| --- | --- |
| N#Cc1c(N)cccc1S(=O)(=O)c1cc(Cl)cc(Cl)c1 | 8300 |
| N#Cc1c(N)cccc1S(=O)(=O)c1cccc2ccccc12 | 2300 |
| Cc1cc(Cl)cc(S(=O)(=O)c2cccc(N)c2C#N)c1 | 3600 |
| COc1cc(C)cc(S(=O)(=O)c2cccc(N)c2C#N)c1 | 1800 |
| Cc1cc(C)cc(S(=O)(=O)c2cccc(N)c2C#N)c1 | 1100 |

System: HeLa
Test: Antiviral activity against G190A mutant virus in the HeLa MAGI assay.
Format: functional, cell-based, Homo sapiens
Conditions: not given
Procedure, shortened: as §1

| Structure (SMILES) | IC50 [nM] |
| --- | --- |
| N#Cc1c(N)cccc1S(=O)(=O)c1cc(Cl)cc(Cl)c1 | 84 |
| N#Cc1c(N)cccc1S(=O)(=O)c1cccc2ccccc12 | 200 |
| Cc1cc(Cl)cc(S(=O)(=O)c2cccc(N)c2C#N)c1 | 40 |
| COc1cc(C)cc(S(=O)(=O)c2cccc(N)c2C#N)c1 | 87 |
| Cc1cc(C)cc(S(=O)(=O)c2cccc(N)c2C#N)c1 | 30 |

System: HeLa
Test: Antiviral activity against Y181C mutant virus in the HeLa MAGI assay.
Format: functional, cell-based, Homo sapiens
Conditions: not given
Procedure, shortened: as §1

| Structure (SMILES) | IC50 [nM] |
| --- | --- |
| N#Cc1c(N)cccc1S(=O)(=O)c1cc(Cl)cc(Cl)c1 | 50000 |
| N#Cc1c(N)cccc1S(=O)(=O)c1cccc2ccccc12 | 29000 |
| Cc1cc(Cl)cc(S(=O)(=O)c2cccc(N)c2C#N)c1 | 14000 |
| COc1cc(C)cc(S(=O)(=O)c2cccc(N)c2C#N)c1 | 13000 |
| Cc1cc(C)cc(S(=O)(=O)c2cccc(N)c2C#N)c1 | 14000 |

System: HeLa
Test: Antiviral activity against wild-type HIV-1 in the HeLa MAGI assay.
Format: functional, cell-based
Conditions: Homo sapiens
Procedure, shortened: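 HeLa MAGI cells were infected with isogenic recombinant HIV-1. After 3 days, β-galactosidase was quantified by chemiluminescent substrate activation. IC50 is the concentration inhibiting 50% of the HIV-1-induced β-galactosidase signal relative to untreated controls.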

| Structure (SMILES) | IC50 [nM] |
| --- | --- |
| N#Cc1c(N)cccc1S(=O)(=O)c1cc(Cl)cc(Cl)c1 | 37 |
| N#Cc1c(N)cccc1S(=O)(=O)c1cccc2ccccc12 | 14 |
| Cc1cc(Cl)cc(S(=O)(=O)c2cccc(N)c2C#N)c1 | 15 |
| COc1cc(C)cc(S(=O)(=O)c2cccc(N)c2C#N)c1 | 14 |
| Cc1cc(C)cc(S(=O)(=O)c2cccc(N)c2C#N)c1 | 11 |

System: HeLa
Test: Antiviral activity against Y188C mutant virus in the HeLa MAGI assay.
Format: functional, cell-based, Homo sapiens
Conditions: not given
Procedure, shortened: as §1

| Structure (SMILES) | IC50 [nM] |
| --- | --- |
| N#Cc1c(N)cccc1S(=O)(=O)c1cc(Cl)cc(Cl)c1 | 140 |
| N#Cc1c(N)cccc1S(=O)(=O)c1cccc2ccccc12 | 180 |
| Cc1cc(Cl)cc(S(=O)(=O)c2cccc(N)c2C#N)c1 | 400 |
| COc1cc(C)cc(S(=O)(=O)c2cccc(N)c2C#N)c1 | 300 |
| Cc1cc(C)cc(S(=O)(=O)c2cccc(N)c2C#N)c1 | 210 |

System: HeLa
Test: Antiviral activity against P236L mutant virus in the HeLa MAGI assay.
Format: functional, cell-based, Homo sapiens
Conditions: not given
Procedure, shortened: as §1

| Structure (SMILES) | IC50 [nM] |
| --- | --- |
| N#Cc1c(N)cccc1S(=O)(=O)c1cc(Cl)cc(Cl)c1 | 2.5 |
| N#Cc1c(N)cccc1S(=O)(=O)c1cccc2ccccc12 | 2 |
| Cc1cc(Cl)cc(S(=O)(=O)c2cccc(N)c2C#N)c1 | 10 |
| COc1cc(C)cc(S(=O)(=O)c2cccc(N)c2C#N)c1 | 8 |
| Cc1cc(C)cc(S(=O)(=O)c2cccc(N)c2C#N)c1 | 5 |
